Entries after “also recorded” stand apart in the source; their conditions may differ.
How the values were obtained:
[1] = In vitro cytotoxicity, Neutral Red assay; assay type: cell-based; settings: African green monkey, Vero cells (kidney fibroblasts)
Procedure, shortened: (§1)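 Cells were kept in RPMI-1640 with 10% bovine calf serum and amikacin 60 mg/L at 37 °C, 5% CO₂. They were seeded at 25,000 cells/well and grown 24 h, then exposed 48 h to test compound diluted in serum-free medium, tested up to 25 μg/ml. Viability was read by Neutral Red, as % decrease versus vehicle. IC50 came from dose curves, in triplicate, with doxorubicin as reference.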

[2] = In vitro cytotoxicity, Neutral Red assay; assay type: cell-based; settings: human, KB oral epidermal carcinoma cells
Procedure, shortened: (§2)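 Cells grown in RPMI-1640 with 10% bovine calf serum and amikacin (60 mg/L), 37°C, 5% CO₂, 95% humidity. Seeded at 25,000 cells/well, grown 24 h. Test samples diluted in serum-free medium, exposure 48 h. Viable cells counted by Neutral Red uptake; % viability loss against vehicle control. IC50 from dose curves, triplicate, means reported.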

[3] = In vitro cytotoxicity, Neutral Red assay; assay type: cell-based; settings: human, SK-OV-3 ovary carcinoma cells
Procedure, shortened: as §2

[4] = In vitro cytotoxicity, Neutral Red assay; assay type: cell-based; settings: pig, LLC-PK11 pig kidney epithelial cells
Procedure, shortened: as §1

[5] = In vitro cytotoxicity, Neutral Red assay; assay type: cell-based; settings: human, SK-MEL malignant melanoma cells
Procedure, shortened: as §1

rat paw edema = test: Carrageenan-induced rat paw edema assay; assay type: in vivo; settings: for in vivo anti-inflammatory activity (in words): rat paw edema, compared to ketorolac; for Edema thickness ±SEM, 1h / Edema thickness ±SEM, 2h / Edema thickness ±SEM, 3h / Edema thickness ±SEM, 4h: rat, 30 mg/kg intraperitoneally; for Edema thickness ±SEM, 1h: 1h after induction; for Edema thickness ±SEM, 2h: 2h after induction; for Edema thickness ±SEM, 3h: 3h after induction; for Edema thickness ±SEM, 4h: 4h after induction
Procedure, shortened: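 Adult albino rats of both sexes (120–150 g), pre-hydrated with 3 ml water by gavage, in groups of five. Test compound or ketorolac tromethamine was suspended in distilled water with a few drops of Tween 80 and given i.p. 1 h before 1% carrageenan s.c. into the right hind subplantar paw. Controls got saline/Tween 80.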

NF-κB = assay type: cell-based, human; settings: for IC50: Homo sapiens, SW1353, read-out: NF-κB IC50; for NF-κB inhibitory activity (in words): PMA-induced SW1353 cells
Procedure, shortened: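 SW1353 cells were grown in DMEM/F12 with 10% FBS and electroporated with an NF-κB luciferase plasmid (50 μg/mL; 160 V, one 70-ms pulse). They were plated at 1.25 × 10⁵ cells/well for 24 h. […] Parthenolide was the reference; Sp-1 served as control factor.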

[6] = In vitro cytotoxicity, Neutral Red assay; assay type: cell-based; settings: human, BT-549 breast ductal carcinoma cells
Procedure, shortened: as §1

Compound	IC50 at 48 h [1] [µg/mL]	IC50 at 48 h [2] [µg/mL]	IC50 at 48 h [3] [µg/mL]	IC50 at 48 h [4] [µg/mL]	IC50 at 48 h [5] [µg/mL]	in vivo anti-inflammatory activity (in words) (rat paw edema)	Edema thickness ±SEM, 1h (rat paw edema)	Edema thickness ±SEM, 2h (rat paw edema)	Edema thickness ±SEM, 3h (rat paw edema)	Edema thickness ±SEM, 4h (rat paw edema)	IC50 (NF-κB) [µg/mL]	NF-κB inhibitory activity (in words) (NF-κB)	IC50 at 48 h [6] [µg/mL]
O=c1oc2ccccc2n1CCCCCCN1CCN(CCCCCn2c(=O)oc3ccccc32)CC1 [Compound 5s, 3-(5-(4-(6-(2-oxobenzo[d]oxazol-3(2H)-yl)hexyl)piperazin-1-yl)pentyl)benzo[d]oxazol-2(3H)-one]	> 25	> 25	> 25	> 25									
O=c1sc2ccccc2n1CCCCCCN1CCN(CCCCCCn2c(=O)sc3ccccc32)CC1 [Compound 3j, 3,3′-(piperazine-1,4-diylbis(hexane-6,1-diyl))bis(benzo[d]thiaazol-2(3H)-one)]	> 25			> 25	> 25	significant anti-inflammatory and analgesic activity; also recorded: moderate activities compared to ketorolac	95.50 ± 1.02 ×10^−2 mm	97.24 ± 2.35 ×10^−2 mm	101.6 ± 1.68 ×10^−2 mm	123.5 ± 1.13 ×10^−2 mm			
O=c1oc2ccccc2n1CCCCCCN1CCN(CCCCCCn2c(=O)oc3ccccc32)CC1 [Compound 3i, 3,3′-(piperazine-1,4-diylbis(hexane-6,1-diyl))bis(benzo[d]oxazol-2(3H)-one)]	> 25	> 25	> 25	> 25							> 25	devoid of any activity	
O=c1oc2ccccc2n1CCCCCN1CCN(CCn2c(=O)oc3ccccc32)CC1 [Compound 5e, 3-(5-(4-(2-(2-oxobenzo[d]oxazol-3(2H)-yl)ethyl)piperazin-1-yl)pentyl)benzo[d]oxazol-2(3H)-one]	> 25	> 25	> 25	> 25	> 25								> 25
O=c1sc2ccccc2n1CCCCCCN1CCN(CCCn2c(=O)sc3ccccc32)CC1 [Compound 5n, 3-(3-(4-(6-(2-oxobenzo[d]thiazol-3(2H)-yl)hexyl)piperazin-1-yl)propyl)benzo[d]thiazol-2(3H)-one]	> 25	> 25	> 25	> 25								moderately active	
O=c1sc2ccccc2n1CCCCCN1CCN(CCCn2c(=O)sc3ccccc32)CC1 [Compound 5l, 3-(3-(4-(5-(2-oxobenzo[d]thiazol-3(2H)-yl)pentyl)piperazin-1-yl)propyl)benzo[d]thiazol-2(3H)-one]	> 25	> 25	> 25	> 25									
O=c1oc2ccccc2n1CCCN1CCN(CCCn2c(=O)oc3ccccc32)CC1 [Compound 3c, 3,3′-(piperazine-1,4-diylbis(propane-3,1-diyl))bis(benzo[d]oxazol-2(3H)-one)]	> 25	> 25	> 25	> 25	> 25								> 25
O=c1sc2ccccc2n1CCCCCCN1CCN(CCn2c(=O)sc3ccccc32)CC1 [Compound 5h, 3-(6-(4-(2-(2-oxobenzo[d]thiazol-3(2H)-yl)ethyl)piperazin-1-yl)hexyl)benzo[d]thiazol-2(3H)-one]												moderately active	
O=c1sc2ccccc2n1CCCCN1CCN(CCCn2c(=O)sc3ccccc32)CC1 [Compound 5j, 3-(3-(4-(4-(2-oxobenzo[d]thiazol-3(2H)-yl)butyl)piperazin-1-yl)propyl)benzo[d]thiazol-2(3H)-one]												moderately active	
O=C(c1ccccc1)c1ccc2n1CCC2C(=O)O (stereo not shown) [Ketorolac, ketorolac tromethamine, reference compound]							41.6 ± 2.02 ×10^−2 mm	40.2 ± 2.82 ×10^−2 mm	41.2 ± 2.06 ×10^−2 mm	40.4 ± 1.52 ×10^−2 mm			
O=c1sc2ccccc2n1CCCN1CCN(CCn2c(=O)sc3ccccc32)CC1 [Compound 5b, 3-(3-(4-(2-(2-oxobenzo[d]thiazol-3(2H)-yl)ethyl)piperazin-1-yl)propyl)benzo[d]thiazol-2(3H)-one]	> 25	> 25	> 25		> 25						> 25		> 25
c1ccc2sc(SCCCCN3CCN(CCCCSc4nc5ccccc5s4)CC3)nc2c1 [Compound 8b, 1,4-bis(4-(benzo[d]thiazol-2-ylthio)butyl)piperazine]	> 25		> 25	> 25		significant anti-inflammatory and analgesic activity; also recorded: most active dimer; also recorded: promising in vivo activity which was comparable to indomethacin and ketorolac	56.48 ± 2.14 ×10^−2 mm	55.6 ± 2.09 ×10^−2 mm	61.32 ± 1.67 ×10^−2 mm	103.54 ± 1.77 ×10^−2 mm			> 25
O=c1sc2ccccc2n1CCCCCN1CCN(CCCCn2c(=O)sc3ccccc32)CC1 [Compound 5p, 3-(5-(4-(4-(2-oxobenzo[d]thiazol-3(2H)-yl)butyl)piperazin-1-yl)pentyl)benzo[d]thiazol-2(3H)-one]	> 25	> 25	> 25	> 25									
O=c1sc2ccccc2n1CCCCCCN1CCN(CCCCCn2c(=O)sc3ccccc32)CC1 [Compound 5t, 3-(5-(4-(6-(2-oxobenzo[d]thiazol-3(2H)-yl)hexyl)piperazin-1-yl)pentyl)benzo[d]thiazol-2(3H)-one]		> 25		> 25	> 25	significant anti-inflammatory and analgesic activity; also recorded: moderate activities compared to ketorolac	93.01 ± 1.93 ×10^−2 mm	91.57 ± 2.63 ×10^−2 mm	109.24 ± 1.36 ×10^−2 mm	127.34 ± 1.87 ×10^−2 mm			
O=c1sc2ccccc2n1CCCN1CCN(CCCn2c(=O)sc3ccccc32)CC1 [Compound 3d, 3,3′-(piperazine-1,4-diylbis(propane-3,1-diyl))bis(benzo[d]thiazol-2(3H)-one)]	> 25	> 25	> 25		> 25						> 25		> 25
O=c1oc2ccccc2n1CCCCCN1CCN(CCCCCn2c(=O)oc3ccccc32)CC1 [Compound 3g, 3,3′-(piperazine-1,4-diylbis(pentane-5,1-diyl))bis(benzo[d]oxazol-2(3H)-one)]		> 25	> 25	> 25	> 25								> 25
c1ccc2oc(SCCCCN3CCN(CCCCSc4nc5ccccc5o4)CC3)nc2c1 [Compound 8a, 1,4-bis(4-(benzo[d]oxazol-2-ylthio)butyl)piperazine]	> 25		> 25										
O=c1oc2ccccc2n1CCCCCN1CCN(CCCCn2c(=O)oc3ccccc32)CC1 [Compound 5o, 3-(5-(4-(4-(2-oxobenzo[d]oxazol-3(2H)-yl)butyl)piperazin-1-yl)pentyl)benzo[d]oxazol-2(3H)-one]		> 25	> 25	> 25	> 25						> 25		> 25
O=c1sc2ccccc2n1CCCCCN1CCN(CCCCCn2c(=O)sc3ccccc32)CC1 [Compound 3h, 3,3′-(piperazine-1,4-diylbis(pentane-5,1-diyl))bis(benzo[d]thiazol-2(3H)-one)]	> 25	> 25		> 25									
O=c1oc2ccccc2n1CCCCCCN1CCN(CCCCn2c(=O)oc3ccccc32)CC1 [Compound 5q, 3-(6-(4-(4-(2-oxobenzo[d]oxazol-3(2H)-yl)butyl)piperazin-1-yl)hexyl)benzo[d]oxazol-2(3H)-one]	> 25	> 25	> 25	> 25	> 25								> 25
O=c1sc2ccccc2n1CCCCCCN1CCN(CCCCn2c(=O)sc3ccccc32)CC1 [Compound 5r, 3-(6-(4-(4-(2-oxobenzo[d]thiazol-3(2H)-yl)butyl)piperazin-1-yl)hexyl)benzo[d]thiazol-2(3H)-one]	> 25		> 25	> 25									

Source: PMC4467529 (Bioorganic & medicinal chemistry, 2015)
